# High-throughput results: PubChem, several laboratories
# Compounds with a hit are over-represented: about 1.8% of the library has one in this group of screens.
# TPT1 inhibitor = blocks Candida albicans tRNA 2'-phosphotransferase; inhibition, % at 5 µM; 300,000 tested, 0.81% active; recombinant caTPT1, FP RNA substrate dephosphorylation;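 active means inhibition above the mean of all tested compounds plus 3 SD, set per screening campaign, cut at about 24% in these data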
# SUMO HTRF inh = SUMOylation inhibition; P63279; HTRF SUMOylation assay, SAE1/SAE2 + UBC9, in vitro; inhibition, % at 35 µM; 290,000 tested, 0.36% active; AID 2006; in the data active means inhibition above about 50%, passing the limit was not always enough
# HNF4A DNA FP = change in binding of human HNF4 alpha to DNA; HNF4a-FITC DNA binding, fluorescence polarization, 1 h; activity change, % at 10 µM; AID 1224865; P41235; 360,000 tested, 0.3% active; in the data active means activity change above about 30%, passing the limit was not always enough
# SENP1 FRET inh = SENP1 (human) catalytic domain inhibition; Q9P0U3; recombinant SENP1 catalytic domain, CyPet-SUMO1-YPet FRET cleavage; inhibition, % at 10 µM; 360,000 tested, 0.21% active; AID 624204;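 active means inhibition at least 30% at 10 µM, raw YFP signal under a set limit, fluorescence ratio 0.5 to 1.5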
#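 Test system: recombinant human SENP1 catalytic domain, His6-tagged / Medium: pH 8 Tris buffer with EDTA, NaCl, BME, BSA, NP40, catalase / Also added: SUMO1 FRET substrate flanked by Cypet and Ypet, 25 nM / Times: 50 min reaction at room temperature / Signal: FRET, CFP and YFP emission / Control set: no-enzyme low control and enzyme-plus-DMSO high control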
# CSN inh = blocks human CSN-mediated cullin deneddylation. inhibition, % at 12.5 µM. Purified CSN, SCF-Nedd8-OG deneddylation, fluorescence polarization. Q92905. 360,000 tested, 0.38% active;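 active means pattern-corrected inhibition above about 35%, with an unprinted fluorescence ratio check between 0.5 and 1.5, limit read from the data, passing the limit was not always enough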
# Target sequence (Q92905 whole entry, looked up, one chain of several): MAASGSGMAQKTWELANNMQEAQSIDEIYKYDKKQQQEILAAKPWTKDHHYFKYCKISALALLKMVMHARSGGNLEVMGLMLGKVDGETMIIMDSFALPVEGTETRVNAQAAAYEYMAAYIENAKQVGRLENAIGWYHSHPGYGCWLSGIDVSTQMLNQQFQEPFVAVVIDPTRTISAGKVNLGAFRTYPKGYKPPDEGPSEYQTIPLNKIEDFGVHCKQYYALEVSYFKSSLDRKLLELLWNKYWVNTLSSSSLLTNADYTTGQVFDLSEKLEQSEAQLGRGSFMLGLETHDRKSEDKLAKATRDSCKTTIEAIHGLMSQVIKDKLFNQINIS
#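 Material: human Csn5 produced in HEK293T cells; Input: enzyme 0.24 nM; Reagent: SCFSkp2-Nedd8OG substrate at 10 nM final; Dosing: 12.5 µM compound; Incubation: 90 min reaction at room temperature; Detection: fluorescence polarization of the substrate; Evaluation: % inhibition of substrate cleavage by Csn5; Control set: substrate-only high control, full reaction low control.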
# Rpn11 inh = blocks the human proteasome subunit Rpn11 | O00487 | calls only at 20 µM | human 26S proteasome, Ub4-pepOG fluorescence polarization; 20S core pre-blocked with epoxomicin | 360,000 tested, 0.59% active;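 active means inhibition at 20 µM, scaled to each plate's controls, above about 33%, limit read from the data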
# Target sequence (O00487 whole entry, looked up): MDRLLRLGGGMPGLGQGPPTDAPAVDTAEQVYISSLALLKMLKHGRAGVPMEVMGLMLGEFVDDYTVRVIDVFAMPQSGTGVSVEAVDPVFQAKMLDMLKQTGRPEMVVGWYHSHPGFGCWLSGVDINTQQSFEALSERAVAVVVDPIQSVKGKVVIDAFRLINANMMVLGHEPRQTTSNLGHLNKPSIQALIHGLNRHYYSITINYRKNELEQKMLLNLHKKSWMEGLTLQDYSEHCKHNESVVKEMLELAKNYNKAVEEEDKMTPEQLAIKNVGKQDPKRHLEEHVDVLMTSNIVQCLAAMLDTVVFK
# Hits are given with their value; - = inactive; . = no result given; + = active, no number.
SMILES,TPT1 inhibitor,SUMO HTRF inh,HNF4A DNA FP,SENP1 FRET inh,CSN inh,Rpn11 inh
Cc1n[nH]c(=O)c2c(NC(=O)CSc3nc4ccccc4c(=O)n3-c3ccc(OC(F)F)cc3)oc(C)c12,-,.,-,-,-,-
N#C/C(=C/c1ccc(N2CCOCC2)o1)C(=O)Nc1ccccc1,.,-,-,-,-,.
CCOc1ccc(CCNC(=O)COC(=O)CNS(=O)(=O)c2ccc(NC(C)=O)cc2)cc1OCC,-,.,-,-,-,-
C#CCOCCOCCOCCNc1nc(N2CCN(C(=O)[C@H](CCCCN)n3cc([C@@H](N)C(C)CC)nn3)CC2)nc(N2CCN(C(=O)[C@H](Cc3cc4ccccc4[nH]3)n3cc([C@@H](N)CC(C)C)nn3)CC2)n1 (stereo not given in full),-,-,49,-,45,-
CCN(C(=O)C(C)N1C(=O)/C(=C/c2ccco2)SC1=S)C1CCS(=O)(=O)C1 (stereo not given),-,-,-,-,-,-
O=C(Nc1ccc(-c2nc3ccc(NC(=O)c4cccs4)cc3[nH]2)cc1)c1cccs1,-,55.7,-,-,-,-
COc1ccc(C)cc1NC(=O)C(Sc1nnc(Nc2ccccc2F)s1)c1ccccc1 (stereo not given),-,-,-,-,-,-
Cc1cccc(Oc2cc([N+](=O)[O-])cc3c2C(=O)Nc2ccccc2O3)c1,-,-,-,-,38.7,.
COc1ccc(OC)c(Nc2nc3nonc3nc2N2CCCCC2)c1,-,-,39.5,-,-,.
Nc1ccc2nc(-c3ccc(-c4nc5ccc(N)cc5[nH]4)cc3)[nH]c2c1,-,61.8,.,.,.,.
C#CCOCCOCCOCCNc1nc(N2CCN(C(=O)CCCCCCCCCCNC(=O)Cn3cc(CCCCCN)nn3)CC2)nc(N2CCN(C(=O)CCCCCCCCCCNC(=O)Cn3cc(CCCCCN)nn3)CC2)n1,-,.,38,-,60,-
CCOc1ccccc1CN1CCC(Oc2cccc(C(=O)NCCOC)c2)CC1,-,-,-,-,-,-
Cc1c(C(=O)N2CC3(CC(c4cccc(NC(=O)CC(c5ccccc5)c5ccccc5)c4)=NO3)C[C@@H]2C(N)=O)cc([N+](=O)[O-])cc1[N+](=O)[O-] (stereo not given in full),-,-,-,-,-,-
COc1ccc(-c2c(C(F)(F)F)[nH]n3c(=O)cc(-c4ccccc4)nc23)cc1,-,50.9,-,-,-,-
CCOc1ccc(NC(=O)CN2C(=O)CSc3ccc(S(=O)(=O)N4CCCC4)cc32)cc1,-,.,-,-,-,-
CC(=O)NC(c1ccc(C(C)C)cc1)c1ccc2cccnc2c1O (stereo not given),-,56.3,-,-,-,-
NC(N)=Nc1cc2ccccc2c2ccccc12,-,86.5,.,.,.,.
CN(C)Cc1ccccc1CCc1ccccc1,-,.,-,-,-,-
CC1(C)C(/C=C/C=C/C=C/C=C2\N(CCCCS(=O)(=O)O)c3ccc4ccccc4c3C2(C)C)=[N+](CCCCS(=O)(=O)[O-])c2ccc3ccccc3c21,75,.,-,-,-,-
CN1CCc2c(sc(N)c2C(=O)O)C1,-,-,-,-,-,-
COC(=O)c1c[n+]([O-])ccc1OC,.,.,-,-,-,-
O=c1[nH]c2sc3c(c2c2nncn12)CCCC3,-,-,-,-,-,-
COc1cc2oc(=O)cc(CN3CCN(c4ccccc4OC)CC3)c2cc1Cl,.,.,-,-,-,-
O=C(OCC(=O)N1CCN(C(=O)c2ccco2)CC1)c1ccc(S(=O)(=O)N2CCCCC2)cc1,-,-,50.0,-,-,-
COc1ccc(/C=C2\SC(=O)NC2=S)cc1OC,-,-,-,32,-,-
SMILES,TPT1 inhibitor,SUMO HTRF inh,HNF4A DNA FP,SENP1 FRET inh,CSN inh,Rpn11 inh
CSCCC(NC(=O)c1ccccc1)C(=O)N/N=C(\C)Cc1ccccc1 (stereo not given),.,-,-,-,-,-
CCOc1ccc(S(=O)(=O)Nc2cc(SCC(=O)O)c(O)c3ccccc23)cc1,.,75,-,-,-,-
Cc1cc(/C=N\NC(=O)c2cccs2)c(C)n1-c1ccc2ncccc2c1,-,-,-,-,-,-
CC(C)(C)C(=O)O/N=C(\N)c1ccc([N+](=O)[O-])s1,-,-,-,-,-,-
CC(/C=C/c1ccccc1)NC(N)=O (stereo not given),-,-,-,-,-,-
O=C(CCNC(=O)C1CCN(S(=O)(=O)c2ccccc2)CC1)NCc1cccc(C(F)(F)F)c1,-,-,38,-,-,-
COc1ccc(-c2nc3ccncc3[nH]2)cc1OC,-,65,-,-,-,-
CC(C)=CC(=O)NCCc1ccccc1,-,-,-,-,-,-
COc1ccc(CCNC(=O)c2ccc3c(c2)NC(=O)C(C(C)C)N3)cc1OC (stereo not given),-,-,-,-,-,-
Cc1c(C)c2c(OCC(=O)Nc3cccnc3)cc3c(c2oc1=O)CCC(C)(C)O3,-,-,55,-,-,-
O=C(CSc1nc2ccccc2c(=O)[nH]1)Nc1ccc(C(=O)O)cc1,-,-,-,-,-,-
Nc1cc2nsnc2cc1Br,-,100.0,-,-,38.5,-
COc1ccc(C2=C/C(=C\c3ccc(OC(C)=O)cc3)C(=O)O2)cc1,-,-,-,-,-,-
CCOc1ccc(-c2c(C#N)c(N)nc3sc(C(=O)c4ccccc4)c(N)c23)cc1,-,-,40,-,-,-
CC(C)[C@H](NC(=O)c1ccccc1)C(=O)O,-,-,-,-,-,-
N#Cc1cccc(NC(=O)CSc2ccc3c4c(cccc24)C(=O)c2ccccc2-3)c1,-,-,-,-,-,-
Cc1ccc(-c2nc3ccccc3o2)cc1NC(=O)c1ccc2c(c1)OCO2,-,58.2,-,-,-,-
COC(=O)c1c(C)[nH]c(O)c1C=Nc1ccc(C(C)C)cc1,-,-,-,-,53.2,-
Cc1cc(/C=C2\SC(=O)N(C)C2=O)c(C)n1-c1ccc(O)cc1,-,74,-,-,-,-
CC(C)(C)C(=O)Nc1nc2c(s1)CN(Cc1ccccc1)CC2,-,-,-,-,-,-
Nc1cnc(Br)cc1Br,-,-,-,-,-,-
CCc1ccc(N2CSC3=C(C#N)C(c4cccs4)CC(=O)N3C2)cc1 (stereo not given),-,-,-,-,36,-
Nc1nc(COC(=O)CCC(=O)c2ccccc2)nc(Nc2ccccc2)n1,.,.,-,-,105.5,-
C=CCOc1ccc(/C=C/C(=O)OCC(=O)N2CCN(S(=O)(=O)c3ccc(C)cc3C)CC2)cc1,.,.,-,-,-,-
Cc1csc(NC(=O)CCC(=O)N(CC(=O)NC2CCCC2)c2ccccc2)n1,-,-,-,-,-,-
C=CCNC(=O)/C(C#N)=C/c1c(N2CCCCCC2)nc2ccccn2c1=O,-,-,-,-,57,-
